These results are taken from ChEMBL document CHEMBL1154198, “Chemical genetics of Plasmodium falciparum” (Nature, 2010).

pEC50: −log10 of the molar value.

In data set [1] the test system is Leishmania major. Description: ST_JUDE: Cytotoxicity using Alamar Blue to measure viability of Leishmania major. In kind it is functional, organism-based. Summed up:
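L. major promastigotes; drug susceptibility read with Alamar Blue.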

For data set [2], the system named is Trypanosoma brucei. Description: ST_JUDE: Cytotoxicity using luciferase to measure ATP as an indicator of the viability of Trypanosoma brucei. In kind it is functional, organism-based.
The subject of data set [3] is Toxoplasma gondii. Description: ST_JUDE: Growth inhibition of to Toxoplasma gondii, in human U-2OS cells, as measured by luciferase. In kind it is functional, organism-based. As to conditions: RH, U2OS. Summed up: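 T. gondii parasites engineered to express luciferase; drug sensitivity read by luminescence.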
The nature of data set [4]: ST_JUDE: Cytotoxicity using luciferase to measure ATP as an indicator of the viability of human epithelial embryonic kidney cells (HEK293). The class given is toxicity, cell-based.
In data set [5] the test system is Plasmodium falciparum. The experiment in a line: ST_JUDE: Plasmodium falciparum 3D7 EC50 (uM) as measured by SYBR green dye. The class given is functional, organism-based.
Data set [6] can be described thus: ST_JUDE: Cytotoxicity using luciferase to measure ATP as an indicator of the viability of human foreskin fibroblast cells (BJ). The class given is toxicity, cell-based.
The subject of data set [7] is Plasmodium falciparum. The experiment in a line: ST_JUDE: Cytotoxicity against Plasmodium falciparum 3D7. The class given is functional, organism-based. Summed up: (§1)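 Asexual P. falciparum grown in human erythrocytes, exposed to compounds for 72 h, and growth read as the DNA quantity in treated versus control cultures. Dose-response run at 12 concentrations from 10 μM to 5 nM.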

Data set [8] deals with Plasmodium falciparum. The experiment in a line: ST_JUDE: Plasmodium falciparum K1 EC50 (uM) as measured by SYBR green dye. The class given is functional, organism-based.
Data set [9] relates to Plasmodium falciparum. The experiment in a line: ST_JUDE: Cytotoxicity against Plasmodium falciparum K1. The class given is functional, organism-based. Summed up: as §1
Data set [10] deals with Plasmodium falciparum. The experiment in a line: ST_JUDE: Cytotoxicity against Plasmodium falciparum SB-A6. The class given is functional, organism-based.
Data set [11] concerns Plasmodium falciparum. The experiment in a line: ST_JUDE: Cytotoxicity against Plasmodium falciparum D10 transfected with yeast DHOD. The class given is functional, organism-based.
Data set [12] relates to Plasmodium falciparum. The experiment in a line: ST_JUDE: Cytotoxicity against Plasmodium falciparum Dd2. The class given is functional, organism-based.
Data set [13] has as its system Plasmodium falciparum. The experiment in a line: ST_JUDE: Cytotoxicity against Plasmodium falciparum V1/S. The class given is functional, organism-based.
A short description of data set [14]: ST_JUDE: Cytotoxicity using luciferase to measure ATP as an indicator of the viability of human epithelial hepatocellular carcinoma cells (HepG2). The class given is toxicity, cell-based.
The subject of data set [15] is Plasmodium falciparum. The experiment in a line: ST_JUDE: Cytotoxicity against Plasmodium falciparum W2. The class given is functional, organism-based.
Data set [16] in a line: ST_JUDE: Cytotoxicity using luciferase to measure ATP as an indicator of the viability of human Burkitt''s lymphoma lymphoblast cells (Raji). In kind it is toxicity, cell-based.

Consider `CC(C)c1ccc(NC(=O)/C=C/c2ccccc2Cl)cc1`, for which the negative-log EC50 (pEC50) in data set [1] was less than 4.76; in data set [2], 4.64; in data set [3], less than 4.65; in [4], less than 4.39; in data set [5], 5.96; in data set [6] it was less than 4.39. For the same compound, the pEC50 in data set [7] was less than 4.98; in data set [8] it was 6.03; in data set [9], less than 4.98; in [10], less than 4.98; in data set [11] it was less than 4.98; in data set [12], 5.79. Also, the negative-log EC50 (pEC50) in [13] was less than 4.98; in data set [14], less than 4.39; in data set [15], 6.38; in data set [16] it was less than 4.39.
As to `CCN(CC)Cc1cc(Nc2ccnc3cc(Cl)ccc23)ccc1O`, the pEC50 is less than 4.76 in [1]; less than 4.41 in data set [2]; less than 4.66 in data set [3]; less than 4.40 in data set [4]; 7.54 in data set [5]; less than 4.40 in [6]. The pEC50 in data set [7] was 7.35; in data set [8], 7.58; in data set [9], 7.37; in data set [10] it was 7.49; in [11], 7.30; in [12], 7.13. For the same compound, the pEC50 was 7.35 in [13], less than 4.40 in [14], 7.92 in [15] and less than 4.40 in [16].
Regarding `CCN(CC)c1ccc(/C=C/c2ccc3ccc(OC)cc3[n+]2CC)cc1`, the pEC50 was 8.62 in data set [1]; 6.36 in [2]; 5.38 in [3]; less than 4.78 in data set [4]; 5.95 in data set [5]; less than 4.78 in data set [6]. In addition, the pEC50 in [7] was 6.37; in data set [8], 6.10; in data set [9] it was 6.38; in data set [10], 6.35; in data set [11], 6.51; in [12], 6.64. The negative-log EC50 (pEC50) in data set [13] is 6.38; in data set [14] it was 5.72; in data set [15] it was 6.52; in [16], 6.31.
`COc1ccc(NC(=O)C2c3ccccc3C(=O)N(CC(C)C)C2c2cccs2)cc1OC` (stereo not given): the negative-log EC50 (pEC50) is less than 4.73 in data set [1]; 5.16 in [2]; less than 4.62 in data set [3]; less than 4.36 in [4]; 7.30 in data set [5]; less than 4.36 in data set [6]. Besides, the negative-log EC50 (pEC50) was 6.98 in [7]; 7.29 in [8]; 6.96 in [9]; 7.05 in data set [10]; 7.04 in [11]; 6.91 in data set [12]. In addition, the pEC50 in [13] is 6.88; in [14], less than 4.36; in data set [15] it was 7.30; in data set [16] it was less than 4.36.
For the compound `CC(C)(C)C(=O)N1CCN(c2ccc([N+](=O)[O-])c(NC3CC3)c2)CC1`, the pEC50 in data set [1] was less than 4.73; in data set [2] it was 4.67; in data set [3], less than 4.62; in [4] it was less than 4.36; in data set [5] it was 6.17; in [6], less than 4.36. Also, the negative-log EC50 (pEC50) is 5.91 in data set [7]; 6.19 in data set [8]; 5.97 in [9]; 5.91 in data set [10]; 5.87 in data set [11]; 5.98 in data set [12]. The pEC50 in [13] is 5.94; in data set [14], less than 4.36; in data set [15], 6.32; in data set [16], less than 4.36.
Regarding `CCN(CC)CCN1C(=O)c2ccccc2NC1c1ccc(Cl)cc1` (stereo not given), the negative-log EC50 (pEC50) in data set [1] was less than 4.74; in data set [2], less than 4.39; in data set [3] it was less than 4.63; in [4], less than 4.37; in data set [5], 6.24; in data set [6], less than 4.37. Further, the negative logarithm of the EC50 (pEC50) in [7] was 5.66; in [8], 6.28; in data set [9], 5.78; in data set [10], 5.70; in [11], 5.73; in data set [12] it was 5.95. The pEC50 is 5.94 in data set [13], less than 4.37 in [14], 5.71 in data set [15] and less than 4.37 in [16].
On to `COc1ccc(C2CC(=O)C3=C(C2)NC(=O)CC3c2ccc(Br)cc2)cc1OC` (stereo not given), for which the negative logarithm of the EC50 (pEC50) in data set [1] is less than 4.69; in data set [2], 4.59; in [3] it was less than 4.58; in data set [4], less than 4.32; in data set [5], 5.94; in data set [6], less than 4.32. The negative logarithm of the EC50 (pEC50) in [7] was 5.98; in [8], 6.19; in [9] it was 5.96; in data set [10], 5.83; in [11], 5.75; in data set [12], 6.13. Moreover, the negative logarithm of the EC50 (pEC50) in data set [13] was 5.75; in data set [14], less than 4.32; in data set [15], 5.11; in data set [16] it was less than 4.32.
`COc1ccc(Nc2cc(C)nc(Nc3ccc(NS(=O)(=O)c4ccc(OC)cc4)cc3)n2)cc1`: the pEC50 in [1] is 6.76; in data set [2] it was 5.24; in data set [3], less than 4.56; in [4], 4.51; in data set [5], 6.13; in [6], less than 4.30. Also, the negative-log EC50 (pEC50) in [7] was 5.99; in [8], less than 4.82; in data set [9] it was less than 4.89; in data set [10], 6.26; in [11] it was 5.77; in [12], 5.91. In addition, the pEC50 is less than 4.89 in [13], 4.76 in [14], less than 4.89 in [15] and 4.85 in [16].
Consider `CCCO/C(O)=C1\C(C)=NC2=C(C(=O)CC(c3ccc(OC)c(OC)c3)C2)C1c1ccccc1C` (stereo not given), for which the negative-log EC50 (pEC50) in data set [1] is less than 4.75; in [2], 5.18; in data set [3] it was less than 4.65; in data set [4] it was less than 4.38; in [5], 6.51; in [6] it was less than 4.38. The pEC50 was 6.87 in [7]; 6.53 in data set [8]; 6.96 in data set [9]; 7.25 in [10]; 7.16 in [11]; 7.05 in data set [12]. Besides, the pEC50 in [13] was 7.01; in data set [14], less than 4.38; in [15] it was 7.67; in data set [16] it was less than 4.38.
For the compound `Cc1ccc2c(c1)S/C(=C\c1sc3ccccc3[n+]1C)N2CCO`, the negative logarithm of the EC50 (pEC50) in data set [1] was 6.95; in [2], 4.96; in data set [3], less than 4.89; in data set [4], less than 4.63; in data set [5], 6.44; in data set [6], less than 4.63. The negative logarithm of the EC50 (pEC50) in data set [7] is 6.26; in data set [8], 6.85; in data set [9], 6.25; in [10], 6.22; in [11], 6.36; in [12], 6.37. Further, the pEC50 in [13] was 6.24; in [14], less than 4.63; in [15], 6.31; in data set [16], 5.51.

By pEC50 is commonly meant the negative decadic logarithm of the EC50, by convention in mol/L.
